ChEMBL document CHEMBL5678805, “Intermittent administration of MEK inhibitor GDC-0973 plus PI3K inhibitor GDC-0941 triggers robust apoptosis and tumor growth inhibition” (Cancer Res, 2012)
pIC50: −log10 of the molar value. Active and inactive are the calls of the source. No cut-off for these calls is given here.

Tests used:
[1] = system: A375.X1; test: Antitumor activity against human A375.X1 cells xenografted in mouse assessed as reduction in ERK phosphorylation at 1 to 10 mg/kg, po by Western blot analysis; format: functional, organism-based; conditions: dose 1-10 mg/kg, time 74-96 hrs, TDE = time-dependent effect
Procedure, shortened: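 A375.X1 xenograft mice were dosed orally at 1, 3, 5 or 10 mg/kg once daily for 3 days. Tumors were collected 2, 8 and 24 h after the last dose, pulverized frozen and resolved by 4–12% SDS-PAGE. p-ERK1/2 and t-ERK1/2 were measured by Western blot and quantified by band intensity, relative to vehicle-treated mice (0 h).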

[2] = system: A2058; test: Antitumor activity against human A2058 cells xenografted in mouse assessed as tumor growth inhibition at 20 mg/kg, po administered every third day for 21 days in presence of 4-(2-(1H-indazol-4-yl)-6-((4-(methylsulfonyl)piperazin-1-yl)methyl)thieno[3,2-d]pyrimidin-4-yl)morpholine; format: functional; conditions: A2058, 504 h, time 21 day, read-out: TGI
Procedure, shortened: (§1)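 Human tumor xenografts in mice. Drugs given orally, as single agents or combined with the PI3K inhibitor. Schedules were daily (QD) or every third day (Q3D) over 21 days. Tumor volume was measured by caliper as (L×W×W)/2. %TGI = 100×[1 − AUC(treatment/d)/AUC(vehicle/d)] from fitted growth curves, with group means. Tumor lysates were immunoblotted for pS6.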

[3] = Antitumor activity against human MOLM16 cells harboring FLT3 T227M mutant xenografted in mouse assessed as tumor growth inhibition at 5 mg/kg, po; format: functional, MOLM-16; conditions: read-out: TGI
Procedure, shortened: (§2)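 Human tumor xenografts in mice were dosed orally at the indicated mg/kg. Tumor volume was measured with calipers as (L×W×W)/2. %TGI = 100 × [1 − (AUC treatment/d)/(AUC vehicle/d)], using the area under the fitted tumor-growth curve per day for each dose group relative to vehicle.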

[4] = biological target: CDK6/cyclin D3 (Homo sapiens, UniProt Q00534); test: Inhibition of CDK6/cyclinD3 (unknown origin); format: protein-complex assay
Sequence of CDK6/cyclin D3 (P30281 whole entry): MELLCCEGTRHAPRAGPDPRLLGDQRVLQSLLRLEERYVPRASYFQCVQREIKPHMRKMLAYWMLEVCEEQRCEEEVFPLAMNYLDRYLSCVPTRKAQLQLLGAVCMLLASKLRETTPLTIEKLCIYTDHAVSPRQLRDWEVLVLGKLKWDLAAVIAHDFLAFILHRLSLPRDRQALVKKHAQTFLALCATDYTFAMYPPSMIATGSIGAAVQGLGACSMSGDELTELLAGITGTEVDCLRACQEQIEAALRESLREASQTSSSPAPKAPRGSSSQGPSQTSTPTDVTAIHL
Sequence of CDK6/cyclin D3 (Q00534 whole entry): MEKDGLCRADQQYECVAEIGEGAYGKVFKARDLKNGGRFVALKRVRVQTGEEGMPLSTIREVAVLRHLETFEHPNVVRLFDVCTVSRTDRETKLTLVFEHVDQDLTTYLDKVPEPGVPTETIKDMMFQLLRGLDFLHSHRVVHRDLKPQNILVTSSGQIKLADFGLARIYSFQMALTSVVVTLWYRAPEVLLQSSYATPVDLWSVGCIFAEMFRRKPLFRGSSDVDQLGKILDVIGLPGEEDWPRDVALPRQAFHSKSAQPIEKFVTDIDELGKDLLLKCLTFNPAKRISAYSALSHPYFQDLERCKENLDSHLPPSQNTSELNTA

[5] = system: 537-mel; test: Antitumor activity against human 537-mel cells harboring PTEN null mutation xenografted in mouse assessed as tumor growth inhibition at 5 mg/kg, po; format: functional; conditions: read-out: TGI
Procedure, shortened: (§3)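 Mice carrying human tumor xenografts dosed orally once daily for 21 consecutive days. Tumor volume measured by calipers as (L×W×W)/2. %TGI = 100×[1 − AUC(treatment/day)/AUC(vehicle/day)], using the area under the fitted growth curve relative to vehicle.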

[6] = biological target: Dual specificity mitogen-activated protein kinase kinase 6 (Homo sapiens, UniProt P52564); test: Inhibition of MKK6 (unknown origin)
Sequence of Dual specificity mitogen-activated protein kinase kinase 6 (P52564 whole entry): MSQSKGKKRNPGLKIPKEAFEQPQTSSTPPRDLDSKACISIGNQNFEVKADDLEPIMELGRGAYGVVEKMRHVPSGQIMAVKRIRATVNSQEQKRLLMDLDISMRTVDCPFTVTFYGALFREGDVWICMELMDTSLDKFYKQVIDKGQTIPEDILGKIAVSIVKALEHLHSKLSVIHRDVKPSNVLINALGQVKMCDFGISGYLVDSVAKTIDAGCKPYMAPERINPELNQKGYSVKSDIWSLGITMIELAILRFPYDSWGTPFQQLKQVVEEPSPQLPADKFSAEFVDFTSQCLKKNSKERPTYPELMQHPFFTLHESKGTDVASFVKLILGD

[7] = biological target: Serine/threonine-protein kinase Nek3 (Homo sapiens, UniProt P51956); test: Inhibition of NEK3 (unknown origin)
Sequence of Serine/threonine-protein kinase Nek3 (P51956 whole entry): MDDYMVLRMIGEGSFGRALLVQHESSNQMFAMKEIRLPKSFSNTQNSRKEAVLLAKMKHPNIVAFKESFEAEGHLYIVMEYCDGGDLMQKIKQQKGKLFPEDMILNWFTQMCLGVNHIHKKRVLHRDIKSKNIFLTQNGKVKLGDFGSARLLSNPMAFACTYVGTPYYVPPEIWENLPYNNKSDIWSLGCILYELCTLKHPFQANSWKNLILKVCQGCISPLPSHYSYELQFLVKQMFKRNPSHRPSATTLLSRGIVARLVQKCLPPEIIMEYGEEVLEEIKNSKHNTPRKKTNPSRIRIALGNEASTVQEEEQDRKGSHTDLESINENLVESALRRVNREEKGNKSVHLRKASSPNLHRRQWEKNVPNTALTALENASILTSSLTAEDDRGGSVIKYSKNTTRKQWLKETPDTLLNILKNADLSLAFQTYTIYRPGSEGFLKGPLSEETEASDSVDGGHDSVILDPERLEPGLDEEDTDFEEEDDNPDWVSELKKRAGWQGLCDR

[8] = system: A-427; test: Antitumor activity against human A-427 cells harboring […]/LKB1 CDKN2A CTNNB1 T41A SMARCA4 mutant xenografted in mouse assessed as tumor growth inhibition at 5 mg/kg, po; format: functional; conditions: A-427, read-out: TGI
[9] = system: SK-OV-3; test: Antitumor activity against human SK-OV-3 cells harboring FBXW7 R505L and CDKN2A mutant xenografted in mouse assessed as tumor growth inhibition at 5 mg/kg, po; format: functional; conditions: read-out: TGI; procedure, shortened: as §2
[10] = system: Hs-578T; test: Antiproliferative activity against human Hs-578T cells assessed as reduction in cell viability incubated for 96 hrs in presence of 4-(2-(1H-indazol-4-yl)-6-((4-(methylsulfonyl)piperazin-1-yl)methyl)thieno[3,2-d]pyrimidin-4-yl)morpholine; format: functional, cell-based
[11] = biological target: Casein kinase 2 (Homo sapiens, UniProt P67870+P68400+P19784+Q8NEV1); test: Inhibition of CK2 (unknown origin); format: protein assay
[12] = system: A2058; test: Antitumor activity against human A2058 cells harboring BRAF V600E/PTEN deletion mutant xenografted in mouse assessed as increase in Bim level at 15 mg/kg, po administered every third day for 21 days and measured after 72 hrs post dose in presence of 4-(2-(1H-indazol-4-yl)-6-((4-(methylsulfonyl)piperazin-1-yl)methyl)thieno[3,2-d]pyrimidin-4-yl)morpholine by Western blot analysis; format: functional, organism-based; conditions: time 576.0 hrs
[13] = system: DU-145; test: Antitumor activity against human DU-145 cells harboring KRAS G12V/LKB1 K178/TP53 P223L/V274F/CDKN2A/MLH1/SMARCA4/ NF1 P2472H/RB1K715 mutant xenografted in mouse assessed as tumor growth inhibition at 10 mg/kg, po; format: functional; conditions: read-out: TGI
Procedure, shortened: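 Single-agent dose ranging in human tumor xenograft mice at 2.5, 5 or 10 mg/kg oral. Tumor volume was measured by caliper as (L×W×W)/2. %TGI = 100×[1 − AUC(treatment/d)/AUC(vehicle/d)] from the fitted growth curve per dose group, relative to vehicle.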

[14] = system: A2058; test: Antitumor activity against human A2058 cells harboring BRAF V600E/PTEN L112Q/V175/TP53 V274F mutant xenografted in mouse assessed as tumor growth inhibition at 5 mg/kg, po; format: functional; conditions: read-out: TGI; procedure, shortened: as §3
[15] = system: DLD-1; test: Antitumor activity against human DLD-1 cells xenografted in mouse assessed as tumor growth inhibition at 10 mg/kg, po administered every third day for 21 days; format: functional; conditions: DLD-1, 504 h, time 21 day, read-out: TGI; procedure, shortened: as §1
[16] = biological target: Fibroblast growth factor receptor 1 (Homo sapiens, UniProt P11362); test: Inhibition of FGFR1 (unknown origin)
Sequence of Fibroblast growth factor receptor 1 (P11362 whole entry): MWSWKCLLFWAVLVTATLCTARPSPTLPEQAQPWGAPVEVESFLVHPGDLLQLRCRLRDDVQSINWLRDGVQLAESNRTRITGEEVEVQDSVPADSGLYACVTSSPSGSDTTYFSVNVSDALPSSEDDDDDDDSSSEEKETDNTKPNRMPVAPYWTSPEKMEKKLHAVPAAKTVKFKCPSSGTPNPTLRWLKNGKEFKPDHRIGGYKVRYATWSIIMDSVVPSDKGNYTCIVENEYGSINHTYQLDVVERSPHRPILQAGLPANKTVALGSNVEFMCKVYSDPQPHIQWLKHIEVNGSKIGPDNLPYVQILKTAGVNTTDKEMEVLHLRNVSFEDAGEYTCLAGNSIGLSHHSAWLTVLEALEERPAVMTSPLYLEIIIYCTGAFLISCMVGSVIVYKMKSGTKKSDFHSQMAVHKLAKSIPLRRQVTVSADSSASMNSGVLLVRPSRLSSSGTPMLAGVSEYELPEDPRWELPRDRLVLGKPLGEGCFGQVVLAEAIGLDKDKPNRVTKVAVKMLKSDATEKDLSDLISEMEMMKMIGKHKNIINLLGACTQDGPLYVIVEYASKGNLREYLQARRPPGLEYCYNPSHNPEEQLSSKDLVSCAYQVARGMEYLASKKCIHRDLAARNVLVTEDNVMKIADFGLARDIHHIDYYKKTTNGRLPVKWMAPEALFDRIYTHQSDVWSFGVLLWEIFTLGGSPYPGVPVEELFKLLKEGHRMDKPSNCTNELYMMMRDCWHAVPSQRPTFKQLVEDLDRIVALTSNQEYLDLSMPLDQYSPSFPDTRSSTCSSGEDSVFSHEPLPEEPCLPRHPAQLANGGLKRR

[17] = system: DLD-1; test: Antitumor activity against human DLD-1 cells xenografted in mouse assessed as tumor growth inhibition at 15 mg/kg, po administered once a day for 21 days; format: functional; conditions: DLD-1, 504 h, time 21 day, read-out: TGI; procedure, shortened: as §1
[18] = biological target: Death-associated protein kinase 1 (Homo sapiens, UniProt P53355); test: Inhibition of DAPK1 (unknown origin)
Sequence of Death-associated protein kinase 1 (P53355 whole entry): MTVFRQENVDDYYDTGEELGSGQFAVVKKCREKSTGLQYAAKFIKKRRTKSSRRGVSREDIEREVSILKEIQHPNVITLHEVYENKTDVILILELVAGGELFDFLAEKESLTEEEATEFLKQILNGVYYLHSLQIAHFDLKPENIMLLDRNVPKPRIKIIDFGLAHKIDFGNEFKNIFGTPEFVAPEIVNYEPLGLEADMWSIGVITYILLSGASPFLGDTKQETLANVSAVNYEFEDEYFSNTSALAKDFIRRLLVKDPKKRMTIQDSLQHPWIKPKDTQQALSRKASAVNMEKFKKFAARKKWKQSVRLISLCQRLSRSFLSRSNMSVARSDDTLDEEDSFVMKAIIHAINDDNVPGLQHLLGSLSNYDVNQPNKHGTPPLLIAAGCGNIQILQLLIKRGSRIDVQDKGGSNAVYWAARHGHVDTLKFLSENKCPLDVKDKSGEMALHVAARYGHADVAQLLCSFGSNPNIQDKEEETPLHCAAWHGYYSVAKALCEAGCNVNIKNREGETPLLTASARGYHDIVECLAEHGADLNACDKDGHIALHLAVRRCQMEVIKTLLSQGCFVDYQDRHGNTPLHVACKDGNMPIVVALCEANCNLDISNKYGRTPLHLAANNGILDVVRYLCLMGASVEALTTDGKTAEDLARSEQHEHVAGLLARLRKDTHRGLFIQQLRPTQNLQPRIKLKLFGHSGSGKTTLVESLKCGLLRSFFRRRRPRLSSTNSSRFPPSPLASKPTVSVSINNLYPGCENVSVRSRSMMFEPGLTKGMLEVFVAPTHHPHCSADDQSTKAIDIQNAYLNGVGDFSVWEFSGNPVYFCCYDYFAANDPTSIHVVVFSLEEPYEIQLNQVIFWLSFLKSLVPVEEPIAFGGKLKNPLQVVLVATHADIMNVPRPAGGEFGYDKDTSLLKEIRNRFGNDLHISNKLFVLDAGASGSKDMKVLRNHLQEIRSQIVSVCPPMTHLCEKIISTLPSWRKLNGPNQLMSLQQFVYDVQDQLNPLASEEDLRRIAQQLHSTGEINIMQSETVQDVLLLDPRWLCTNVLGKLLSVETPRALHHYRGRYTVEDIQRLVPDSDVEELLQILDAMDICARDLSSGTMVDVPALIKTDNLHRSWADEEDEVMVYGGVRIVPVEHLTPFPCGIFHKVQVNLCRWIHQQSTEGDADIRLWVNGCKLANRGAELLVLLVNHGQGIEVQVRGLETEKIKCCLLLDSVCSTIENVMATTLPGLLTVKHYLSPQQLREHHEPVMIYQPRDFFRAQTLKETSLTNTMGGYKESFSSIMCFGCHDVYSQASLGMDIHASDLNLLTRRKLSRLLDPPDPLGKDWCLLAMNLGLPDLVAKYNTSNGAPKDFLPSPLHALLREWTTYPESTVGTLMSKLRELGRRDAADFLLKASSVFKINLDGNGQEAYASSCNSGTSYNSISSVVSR

[19] = system: 888-mel; test: Inhibition of AKT phosphorylation in human 888-mel cells incubated for 24 hrs in presence of 4-(2-(1H-indazol-4-yl)-6-((4-(methylsulfonyl)piperazin-1-yl)methyl)thieno[3,2-d]pyrimidin-4-yl)morpholine by immunoblotting analysis; format: cell-based
[20] = biological target: Inhibitor of nuclear factor kappa-B kinase subunit alpha (Homo sapiens, UniProt O15111); test: Inhibition of IKKa (unknown origin)
[21] = biological target: Serine/threonine-protein kinase PLK3 (Homo sapiens, UniProt Q9H4B4); test: Inhibition of Plk3 (unknown origin)
Sequence of Serine/threonine-protein kinase PLK3 (Q9H4B4 whole entry): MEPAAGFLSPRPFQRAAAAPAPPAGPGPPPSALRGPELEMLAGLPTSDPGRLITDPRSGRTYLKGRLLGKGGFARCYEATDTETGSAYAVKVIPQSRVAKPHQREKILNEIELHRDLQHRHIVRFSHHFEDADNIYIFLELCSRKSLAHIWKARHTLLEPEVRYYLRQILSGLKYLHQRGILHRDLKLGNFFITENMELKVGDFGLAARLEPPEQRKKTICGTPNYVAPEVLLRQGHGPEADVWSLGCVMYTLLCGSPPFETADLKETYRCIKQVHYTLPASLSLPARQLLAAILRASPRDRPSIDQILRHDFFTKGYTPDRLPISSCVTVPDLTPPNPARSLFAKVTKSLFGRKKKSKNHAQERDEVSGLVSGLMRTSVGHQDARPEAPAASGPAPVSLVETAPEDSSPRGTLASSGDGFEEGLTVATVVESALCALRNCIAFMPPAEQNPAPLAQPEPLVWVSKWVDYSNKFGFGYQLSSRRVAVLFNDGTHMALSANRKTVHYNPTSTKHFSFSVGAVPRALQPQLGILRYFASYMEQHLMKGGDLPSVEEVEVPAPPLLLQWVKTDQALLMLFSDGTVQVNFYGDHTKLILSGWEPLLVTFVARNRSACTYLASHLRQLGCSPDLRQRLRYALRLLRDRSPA

[22] = system: A2058; test: Antitumor activity against human A2058 cells harboring BRAF V600E/PTEN deletion mutant xenografted in mouse assessed as increase in BimL level at 15 mg/kg, po administered every third day for 21 days and measured after 8 hrs post dose by Western blot analysis; format: functional, organism-based; conditions: time 512.0 hrs
[23] = system: MOLM-13; test: Antitumor activity against human MOLM-13 cells harboring FLT3 Y599_D600insFDFREYE and c-Cbl E366_Q409del mutant xenografted in mouse assessed as tumor growth inhibition at 5 mg/kg, po; format: functional; conditions: MOLM-13, read-out: TGI; procedure, shortened: as §2
[24] = system: NCI-H2122; test: Antiproliferative activity against human NCI-H2122 cells assessed as reduction in cell viability incubated for 96 hrs in presence of 4-(2-(1H-indazol-4-yl)-6-((4-(methylsulfonyl)piperazin-1-yl)methyl)thieno[3,2-d]pyrimidin-4-yl)morpholine; format: functional, cell-based
[25] = biological target: Ribosomal protein S6 kinase alpha-5 (Homo sapiens, UniProt O75582); test: Inhibition of MSK1 (unknown origin)
[26] = biological target: Proto-oncogene tyrosine-protein kinase Src (Homo sapiens, UniProt P12931); test: Inhibition of SRC (unknown origin)
Sequence of Proto-oncogene tyrosine-protein kinase Src (P12931 2-536 limits assumed): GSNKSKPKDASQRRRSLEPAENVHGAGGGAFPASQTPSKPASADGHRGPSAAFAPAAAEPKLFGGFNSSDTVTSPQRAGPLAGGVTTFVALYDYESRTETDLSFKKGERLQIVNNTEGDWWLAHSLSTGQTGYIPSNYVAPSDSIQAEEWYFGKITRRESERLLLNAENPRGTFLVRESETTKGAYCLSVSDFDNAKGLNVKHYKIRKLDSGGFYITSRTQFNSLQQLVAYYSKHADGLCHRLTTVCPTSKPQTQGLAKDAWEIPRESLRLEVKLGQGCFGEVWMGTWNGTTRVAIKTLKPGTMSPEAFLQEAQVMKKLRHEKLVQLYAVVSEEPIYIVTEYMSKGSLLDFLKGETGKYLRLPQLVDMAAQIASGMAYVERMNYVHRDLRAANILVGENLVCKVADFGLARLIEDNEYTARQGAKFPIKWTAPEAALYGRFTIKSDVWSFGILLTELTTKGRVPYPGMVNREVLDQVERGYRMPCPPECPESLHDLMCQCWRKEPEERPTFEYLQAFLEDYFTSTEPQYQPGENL

For `O=C(c1ccc(F)c(F)c1Nc1ccc(I)cc1F)N1CC(O)([C@@H]2CCCCN2)C1` [COBIMETINIB], which Activity [1] is on record?
Its Activity is “Tde”.

What about the inhibition in vivo at 20 mg/kg [2] of the same compound?
The inhibition in vivo at 20 mg/kg was 83%.

And the inhibition in vivo at 5 mg/kg [3]?
Its inhibition in vivo at 5 mg/kg is 30%.

What about the pIC50 [4] of the same compound?
The pIC50 was under 5.00.

And the inhibition in vivo at 5 mg/kg [5]?
The inhibition in vivo at 5 mg/kg was 94%.

What about the pIC50 [6] of the same compound?
Its pIC50 is under 5.00.

And the pIC50 [7]?
The pIC50 was under 5.00.

And the inhibition in vivo at 5 mg/kg [8]?
Its inhibition in vivo at 5 mg/kg is -137%.

And the inhibition in vivo at 5 mg/kg [9]?
Its inhibition in vivo at 5 mg/kg is 69%.

What about the Activity [10] of the same compound?
Its Activity is “inactive”.

And the IC50 [11]?
Its IC50 is over 10 µM.

What about the Activity [12] of the same compound?
The Activity was “Active”.

And the inhibition in vivo at 10 mg/kg [13]?
The inhibition in vivo at 10 mg/kg was 77%.

What about the inhibition in vivo at 5 mg/kg [14] of the same compound?
The inhibition in vivo at 5 mg/kg was 12.7%.

What about the inhibition in vivo at 10 mg/kg [15] of the same compound?
Its inhibition in vivo at 10 mg/kg is 18%.

What about the pIC50 [16] of the same compound?
Its pIC50 is under 5.00.

And the inhibition in vivo at 15 mg/kg [17]?
The inhibition in vivo at 15 mg/kg was 2%.

And the pIC50 [18]?
Its pIC50 is under 5.00.

What about the inhibition [19] of the same compound?
The inhibition was “Active”.

What about the pIC50 [20] of the same compound?
The pIC50 was under 5.00.

What about the pIC50 [21] of the same compound?
Its pIC50 is under 5.00.

What about the Activity [22] of the same compound?
The Activity was “Active”.

What about the inhibition in vivo at 5 mg/kg [23] of the same compound?
Its inhibition in vivo at 5 mg/kg is -6%.

And the Activity [24]?
Its Activity is “inactive”.

What about the pIC50 [25] of the same compound?
The pIC50 was under 5.00.

And the pIC50 [26]?
The pIC50 was under 5.00.
